Screening results as filed in PubChem BioAssay.
A selection: hits, their analogues and other compounds. The true share with any hit is near 6.8%.
PHOSPHO1 block = inhibitors of human PHOSPHO1 phosphatase; Q8TCT1; recombinant PHOSPHO1, absorbance phosphatase assay; inhibition, % at 13.3 µM; 290,000 tested, 1.1% active; in the data active = inhibition above about 60%
Target sequence (Q8TCT1 whole entry, looked up): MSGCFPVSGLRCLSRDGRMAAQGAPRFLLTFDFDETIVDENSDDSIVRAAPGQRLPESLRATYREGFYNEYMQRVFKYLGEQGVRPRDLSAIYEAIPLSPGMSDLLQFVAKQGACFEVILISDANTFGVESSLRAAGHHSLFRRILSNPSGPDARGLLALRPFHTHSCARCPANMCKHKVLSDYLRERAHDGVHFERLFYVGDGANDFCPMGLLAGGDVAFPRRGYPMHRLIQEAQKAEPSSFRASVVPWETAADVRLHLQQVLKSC
ALR H2O2 inh = blocks human ALR sulfhydryl oxidase activity; P55789; purified ALR, DTT oxidation, H2O2 HRP-luminol luminescence; inhibition, % (test concentration not listed); 290,000 tested, 3.8% active;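 active = mean replicate inhibition above about 79%, with every replicate also reaching it, limit read from the data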
Target sequence (P55789 whole entry, looked up): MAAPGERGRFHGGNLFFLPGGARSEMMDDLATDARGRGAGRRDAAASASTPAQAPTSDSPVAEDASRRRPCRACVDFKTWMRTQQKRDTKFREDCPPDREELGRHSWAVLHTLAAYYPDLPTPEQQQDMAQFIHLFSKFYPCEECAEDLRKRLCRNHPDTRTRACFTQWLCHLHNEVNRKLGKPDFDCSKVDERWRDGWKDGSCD
HSF-1 act = increases HSF-1 driven luciferase reporter signal | 300,000 tested, 1.7% active | activation, % at 9 µM | AID 504408 | NIH3T3-HGL HSF-1 luciferase reporter, MG132, 8 h; 100% = twice DMSO control signal;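 active = mean replicate activation of at least 50% with a set share of replicates each reaching 50%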;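 note: 0% = median of the neutral control wells and 100% = twice that signal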
HSF1 inhib = HSF1 inhibition; NIH3T3-HGL HSE-luciferase, MG132-induced, luminescence 8 h; hits give low values; activity change, negative = inhibition, % at 7.5 µM (by protocol); 300,000 tested, 0.77% active; AID 2098;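 active = more than half of replicate wells show activity change below -50%, luminescence cut by over half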;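 note: luciferase reports HSF-1 transcriptional activity via heat shock element; 0% = median of DMSO wells and -100% = zero luminescence signal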
AI-2 QS mod = modulates the Vibrio harveyi AI-2 quorum sensing system. Vibrio harveyi JMH597 AI-2 luminescence/OD600 ratio, 9 h; hits give low values; strain lacks LuxN and CqsS sensors; 0 = neutral-control median. activity change, % at 7.5 µM. 300,000 tested, 0.4% active. AID 2094; in the data active = activity change below about -75%, passing the limit was not always enough;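 note: luminescence divided by OD600 gain over 9 h not by final OD600 alone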
HCV core dimer = blocks dimerization of HCV core protein. 300,000 tested, 0.33% active. inhibition, % at 5 µM. TR-FRET GST/Flag-core106 dimerization, 1536-well. AID 1899;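 active = inhibition above the mean of all tested compounds plus 3 SD, set per screening campaign, cut at about 45% in these data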
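Test system: GST/Flag-tagged HCV core106 proteins; Medium: KF-containing HEPES buffer, pH 7.45, DTT, CHAPS, BSA; Times: compound-protein-antibody incubation 4 h at 22.5 °C; Detection: TR-FRET 671 and 617 nm emission; Benchmarks: wells lacking GST-core106 and wells with excess unlabelled core106.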
The depositor's hits bear a star; ? = inconclusive; . = no result given.

SMILES | PHOSPHO1 block | ALR H2O2 inh | HSF-1 act | HSF1 inhib | AI-2 QS mod | HCV core dimer
COc1ccc(C=C(c2nc3ccccc3s2)c2nc3ccccc3s2)cc1O | -12.9 | 2.4 | 131.5* | 124.3 | 35.8 | 21.1
CC(=O)CC(=O)Nc1ccc(C(N)=O)cc1 | 11.7 | 47.8 | 1.9 | -8.1 | -0.7 | -0.2
CC(=O)Nc1ccc(OCC(O)CN2CCN(c3cccc(Cl)c3)CC2)cc1 (stereo not given) | -6.9 | 98.8* | -2.3 | -6.6 | 31.8 | -3.3
C=C(C)COc1cc2oc(=O)c(CC(=O)N3C[C@H]4C[C@@H](C3)c3cccc(=O)n3C4)c(C)c2cc1Cl | 39.5 | . | -1.2 | -0.8 | 27.2 | 4.2
Cc1nc([N+](=O)[O-])c(Br)n1CC(=O)c1ccc(Br)cc1 | 1.7 | 10.3 | 122.8* | 97.9 | 16.6 | 8.4
COCCNC(=O)CSC1=N/C(=C/c2ccc(Cl)c(Cl)c2)C(=O)N1c1ccccc1F | 10.9 | 35.2 | -68.9 | -60.9* | 17.6 | 5.1
CC1(C)CC(NC(=O)N2c3ccccc3Sc3ccccc32)CC(C)(C)N1 | 1.0 | 98.8* | -3.0 | -6.5 | 15.7 | -2.6
Cc1ccc(S(=O)(=O)Nc2nc3ccccc3s2)cc1 | -2.0 | -5.0 | 1.9 | 1.5 | 17.0 | 6.4
N#CCC(=O)NNC(=S)NC(=O)C(c1ccccc1)c1ccccc1 | -92.0 | 16.4 | 4.0 | 5.2 | 24.8 | 0.0
CCc1nnc(N2C(=O)c3ccccc3C2(O)c2ccccc2)s1 (stereo not given) | 22.5 | -3.0 | 1.2 | -10.1 | 21.1 | -4.0
COc1ccc2nc(S(=O)Cc3ncc(C)c(OC)c3C)[nH]c2c1 (stereo not given) | 3.5 | 97.6* | 15.5 | 2.9 | 17.5 | -2.4
O=C(c1ccco1)N1CCCN(C(=O)c2ccco2)CC1 | -28.3 | -3.0 | 31.1 | -0.5 | 14.8 | 1.0
Nc1ccccc1SCC(=O)Nc1nccs1 | -6.4 | -1.5 | 17.8 | 7.1 | 16.5 | -3.3
Cc1cc(C)c(C(N)=O)c(SCC(=O)c2ccc(Cl)cc2)n1 | 56.4 | 17.6 | 2.2 | 3.4 | 19.0 | -1.7
CCOC(=O)c1c(C)[nH]c(N=Nc2ccc(C)cc2)c1C | 5.5 | -12.9 | ? | 36.2 | 6.6 | 2.1
Cc1ccc(-c2ccc(/C=N/N=C3/NC(=O)C(CC(=O)O)S3)o2)c([N+](=O)[O-])c1 (stereo not given) | -15.3 | 98.9* | 9.5 | 10.0 | 16.0 | -2.4
N#CNC(=Nc1cccc(C(F)(F)F)c1)SCc1ccc(C(=O)O)cc1 | -3.6 | 98.8* | . | . | 4.7 | -3.2
CC(=O)Nc1ccc(N2C(=O)CSC2c2ccc(F)cc2)cc1 (stereo not given) | 0.9 | 99.0* | -1.7 | -3.1 | 25.9 | -5.2
CCCc1nnc(NC(=O)CCC(=O)N2CCN(S(=O)(=O)c3ccc(F)cc3)CC2)s1 | 17.1 | -1.4 | -88.3 | -86.1* | 30.8 | 2.1
O=C(COC(=O)CNC(=O)C1CCCCC1)Nc1ccccc1OC(F)F | . | -1.0 | . | . | . | .
CC1CC1C(=O)Nc1nc2ccc(Cl)cc2s1 (stereo not given) | . | -4.8 | 61.1* | 44.2 | 13.0 | -2.8
Cc1ccc(S(=O)(=O)NC(=NCc2ccccc2)c2ccc(F)cc2)cc1 | 17.6 | -1.7 | -81.7 | -76.8* | 4.0 | 9.3
O=C(Nc1cccc(S(=O)(=O)N2CCCCCC2)c1)C1CCN(C(=O)c2ccc(F)cc2)CC1 | . | -1.2 | -11.8 | -12.8 | 2.8 | -1.6
COc1ccc(OC(=O)CN2C(=O)C3C4CCC(C4)C3C2=O)cc1 (stereo not given) | -12.5 | . | 14.1 | -2.0 | -2.6 | -4.4
COCCn1c(CCc2ccccc2)n[nH]c1=S | -112.8 | 85.2* | -3.4 | -6.0 | 6.6 | -3.2
SMILES | PHOSPHO1 block | ALR H2O2 inh | HSF-1 act | HSF1 inhib | AI-2 QS mod | HCV core dimer
CC(=O)Nc1ccc(S(=O)(=O)N2CCN=C2SCc2cccnc2)cc1 | 5.9 | 98.3* | 6.8 | -4.1 | 7.8 | 7.0
CCOC(=O)c1[nH]c2ccccc2c1NC(C)=O | -0.6 | -6.9 | 3.0 | -4.8 | -5.3 | -7.5
CC(=O)c1cccc(NC(=O)c2ccc([N+](=O)[O-])o2)c1 | . | -17.2 | 54.8* | 45.3 | ? | 0.2
COc1nc(-c2ccccc2)ccc1-c1noc(-c2cccs2)n1 | . | -15.6 | 49.3 | 19.0 | 9.5 | 17.6
Cc1ccccc1N=C1SC(CC(=O)Nc2ccc3ccccc3c2)C(=O)N1Cc1ccccn1 (stereo not given) | -29.6 | -2.6 | 56.5* | 19.2 | -18.0 | 14.4
Cc1cccc(-n2nnnc2SCC(=O)Nc2cccc(S(N)(=O)=O)c2)c1 | 11.5 | 0.3 | 4.4 | -4.0 | 29.9 | 0.5
O=C(O)/C=C/C(=O)Nc1cc(F)ccc1F | -3.6 | 5.2 | -77.3 | -71.5* | 25.9 | -0.6
CSc1nnc(NC(=O)c2nc(S(=O)(=O)Cc3ccccc3)ncc2Cl)s1 | 14.0 | 97.4* | -27.9 | -26.9 | 7.9 | 10.7
Cc1nc(N2CCN(C(=O)c3cnccn3)CC2)c2c3c(sc2n1)CC(C(C)(C)C)CC3 (stereo not given) | 1.5 | . | -2.4 | -5.4 | 13.1 | -0.1
CNC[C@H](Cc1ccccc1)NC[C@@H](Cc1cccc2ccccc12)NCCc1ccc(C)cc1 | 9.9 | -41.9 | -92.2 | -90.6* | 0.1 | -12.6
Cc1c(C(=O)Nc2ccc(Nc3ccccc3)cc2)cccc1[N+](=O)[O-] | . | 70.1 | 14.4 | 5.1 | 16.4 | -8.5
CCc1sc(NS(C)(=O)=O)nc1-c1ccccc1 | 19.3 | 98.3* | 20.1 | 11.9 | 28.1 | -0.6
CCn1c(=O)cc(SCC(=O)N2CCN(C3CCCCC3)CC2)c2ccccc21 | 7.0 | -2.4 | 61.7* | 29.6 | 44.9 | -1.0
COc1ccccc1CNC(=O)CSc1ccc(-c2ccccn2)nn1 | -31.7 | -1.9 | 2.6 | 0.4 | 33.2 | 55.9*
CCOCCCNC(=O)/C(C#N)=C/c1ccc(-c2ccc(S(=O)(=O)N3CCOCC3)cc2)o1 | 2.4 | -5.4 | 1.3 | -5.6 | 23.3 | 10.9
COC(=O)N/N=C/c1cn(Cc2c(Cl)cccc2Cl)c2ccccc12 | -15.9 | -2.1 | -12.5 | -12.2 | 24.8 | -0.6
O=C(COC(=O)c1ccc2c(c1)C(=O)N(Cc1ccncc1)C2=O)Nc1ccccc1[N+](=O)[O-] | -5.7 | -0.6 | 12.7 | -1.6 | 35.5 | 54.4*
CCc1ccccc1N(CC(=O)NC(C)(C)C)C(=O)CCC(=O)Nc1ccccn1 | 29.5 | . | -19.4 | -5.9 | 26.0 | -8.3
C=CCN(c1ccc(C(=O)Nc2ccc(C)c(C)c2)cc1)S(C)(=O)=O | -6.7 | 6.6 | 5.8 | 1.4 | 23.0 | -1.8
O=C(O)c1cc(N/N=C/c2ccc(OCc3ccccc3)cc2)ccc1Cl | 1.4 | 96.6* | 12.6 | 9.5 | -43.0 | 6.9
COc1ccc(OC)c(-c2csc(NC(=O)CSc3ccc([N+](=O)[O-])cc3)n2)c1 | 5.7 | -1.9 | 21.8 | 3.2 | 17.6 | 41.4
CC(NC(=O)/C(C#N)=C/c1ccc([N+](=O)[O-])o1)c1ccccc1 (stereo not given) | 24.0 | . | -66.3 | -62.2* | ? | 2.7
